The data set in a line: Toxicity liver stage against HepG2, at 10uM. In kind it is cell-based. Also on record: test concentration 10 uM, cell line HepG2-A16-CD81EGFP. The conditions noted are these: human, HepG2-A16-CD81EGFP cells; read-out: INHIBITION
The method, boiled down:
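Uninfected HepG2-A16-CD81EGFP cells, 3 × 10^3 per well, 1536-well, plated on prespotted compound at 10 μM final, parasite-free screening media added to match infected plates; puromycin 10 μM positive, DMSO 0.5% negative; run in parallel with 48 h PbLuc assay at 37 °C, 5% CO2; viability by CellTiter-Glo luminescence, normalized to controls.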

Cytotoxicity data for 70 compounds are collected here from ChEMBL document CHEMBL4513216, “Probing the Open Global Health Chemical Diversity Library for Multistage-Active Starting Points for Next-Generation Antimalarials” (ACS Infect Dis, 2020).

SMILES strings stand for the structures.

In the case of `O=C(c1cnccn1)N1CC[C@H]2[C@@H]1CCC(=O)N2c1cccnc1`, the cytotoxicity at 10 µM is -81.6%.

For `Cn1cnc2c1CCN(CCCOc1ccc(S(C)(=O)=O)cc1)C2`, the cytotoxicity at 10 µM was found to be 4.94%.

Regarding `Cc1cccc(CN2CCC3(CCN(c4ncccn4)CC3)C2=O)c1`, the cytotoxicity at 10 µM amounted to 5.32%.

Turning to `CCc1cc(N[C@@H](CO)C(N)=O)n2nc(C)c(C)c2n1`, the cytotoxicity at 10 µM was -13.4%.

On to `O=C1CCN(C(=O)c2csc(-c3ccc(C(F)(F)F)cc3)n2)CCN1`, for which the cytotoxicity at 10 µM was -12.3%.

For `Cc1cc(Cl)ccc1NCC(=O)Nc1cc(C(C)(C)C)no1`, the cytotoxicity at 10 µM turned out to be 0.521%.

On to `O=C(C1CCOCC1)N1CCO[C@H]2[C@@H](OCc3ccncc3)CC[C@@H]21`, for which the cytotoxicity at 10 µM is 5.54%.

For the compound `CCOCC(=O)N1CCOCC2(CCN(c3ncccn3)C2)C1` (stereo not given), the cytotoxicity at 10 µM was -2.22%.

For the compound `Cc1ccc(-c2nc(CNC3CCc4ncnn4C3)co2)c(C)c1` (stereo not given), the cytotoxicity at 10 µM is -9.5%.

As for `Cn1cnc2c1C(COCC1CCOCC1)CN(Cc1ccccn1)C2` (stereo not given), the cytotoxicity at 10 µM was -78.2%.

For `CN(C)c1ccc(C2CC(=O)Nc3c2cnn3Cc2ccco2)cc1` (stereo not given), the cytotoxicity at 10 µM was -3.08%.

Regarding `O=C(NCC1OCCc2cn(CC3CCOCC3)nc21)c1ccncc1` (stereo not given), the cytotoxicity at 10 µM was -78%.

On to `CN(Cc1ccc(Cl)s1)C(=O)NCCN1CCCCCC1=O`, for which the cytotoxicity at 10 µM was -0.509%.

Take `Cc1cc(C)n(CC2CCCN2C(=O)c2c[nH]c3ncccc23)n1` (stereo not given): the cytotoxicity at 10 µM is -0.808%.

As for `CN(c1ncc(C(N)=O)cc1Cl)C1CCC(c2ccccc2)CC1` (stereo not given), the cytotoxicity at 10 µM is 38.8%.

On to `CNc1cc(-c2nc(CCN3CCCC3=O)no2)ccn1`, for which the cytotoxicity at 10 µM was determined as 7.46%.

For the compound `Cn1cc(CN2CCCC23CCN(S(C)(=O)=O)CC3)cn1`, the cytotoxicity at 10 µM is -82.1%.

With `c1cc2n(n1)CC(CNCc1ccc(OC3CCCC3)nc1)CN2` (stereo not given), the cytotoxicity at 10 µM was -5.17%.

With `CO[C@H]1CCN(c2ncc(F)cn2)[C@@H]2CN(Cc3ccco3)C[C@H]12`, the cytotoxicity at 10 µM turned out to be 13.5%.

Regarding `COc1cccc(COCC(O)CN(C)c2ccc(C)cc2C)c1` (stereo not given), the cytotoxicity at 10 µM came to 9.66%.

On to `COCC(O)CN(C)C(=O)NC1CCN(Cc2ccccn2)CC1` (stereo not given), for which the cytotoxicity at 10 µM was -0.0353%.

Regarding `COCC(=O)N1CCC2(COCc3cnc(N4CCOCC4)nc32)C1` (stereo not given), the cytotoxicity at 10 µM is -65%.

In the case of `Cc1nnc(CN(Cc2cccc(Cl)c2)C(C)C)o1`, the cytotoxicity at 10 µM amounted to 1.69%.

`CCc1nccn1C1CCCN(C(=O)c2ccc3nnc(C)n3c2)C1` (stereo not given): the cytotoxicity at 10 µM is -8.95%.

In the case of `O=C(c1cccc(-c2ncc[nH]2)c1)N1CC[C@H](CO)[C@@H](O)C1`, the cytotoxicity at 10 µM is -0.462%.

In the case of `CS(=O)(=O)N1CCC(Oc2ccc(C(=O)N3CCSCC3)cc2Cl)CC1`, the cytotoxicity at 10 µM worked out at 16.2%.

For `c1cnnc(N2CCCC2CNCc2cnc(N3CCCC3)nc2)c1` (stereo not given), the cytotoxicity at 10 µM amounted to 7.96%.

For `Cc1occc1CNC(=O)C1(C)CCCN(C(=O)c2ccccc2)C1` (stereo not given), the cytotoxicity at 10 µM was -7.01%.

For `COC[C@@]12CCC[C@@H]1CN(C(=O)Cc1ccccn1)C2`, the cytotoxicity at 10 µM was -96.7%.

As for `COCCC(C)NCc1ccccc1-n1ccnc1` (stereo not given), the cytotoxicity at 10 µM worked out at 1.91%.

Regarding `CCc1nc(C2CCCN2C(=O)c2ccc3c(c2)COC3)no1` (stereo not given), the cytotoxicity at 10 µM was -14.4%.

On to `COCCN(C)C(C)Cc1ccccc1OC` (stereo not given), for which the cytotoxicity at 10 µM was -5.34%.

For the compound `O=S(=O)(c1cccs1)N1CCN2C[C@H](OCC3CC3)C[C@H]2C1`, the cytotoxicity at 10 µM was 11.9%.

In the case of `Cc1noc(COCC(=O)Nc2cc(C)c(Br)cn2)n1`, the cytotoxicity at 10 µM came out at 5.5%.

As to `Cc1cc(C)n(-c2ccc(C(=O)NCc3cncn3CC(C)C)cc2)n1`, the cytotoxicity at 10 µM was -4.04%.

Consider `COc1cc2c(cc1CNC(=O)C(C)n1ccnc1C(C)C)CCC2` (stereo not given), for which the cytotoxicity at 10 µM was 0.719%.

As for `Cn1ccc(CN2CCC(CC(=O)N3CCCC3)CC2)cc1=O`, the cytotoxicity at 10 µM is -12.6%.

As for `Cc1cccc(-c2[nH]ncc2CNCC2CCN(CC(C)O)CC2)c1` (stereo not given), the cytotoxicity at 10 µM is -10.1%.

For `COCCn1cc(NCc2c[nH]nc2-c2ccc(OC)cc2)cn1`, the cytotoxicity at 10 µM was found to be 6.05%.

Consider `Cc1nn(C)c(N(C)C)c1CNCc1cccnc1N(C)C`, for which the cytotoxicity at 10 µM was determined as 1.84%.

With `CCOc1ccc(NC(C)=O)cc1S(=O)(=O)Nc1cc(C)on1`, the cytotoxicity at 10 µM was -4.13%.

Take `CC(O)CCN(C)C(=O)Nc1ccc(Br)cc1` (stereo not given): the cytotoxicity at 10 µM was -2.1%.

As to `Cc1ccncc1NS(=O)(=O)c1ccc(Cl)s1`, the cytotoxicity at 10 µM came out at 0.405%.

For `Cc1ncsc1CCn1ccnc1-c1cc2n(n1)CCCNC2`, the cytotoxicity at 10 µM is -0.434%.

In the case of `CNc1ncc(CN(C)C(=O)c2cccc(CC3CCNCC3)c2)cn1`, the cytotoxicity at 10 µM was -19.7%.

`CCc1nc(NC2CCCN(C(=O)c3cccs3)C2)c2cnn(C)c2n1` (stereo not given): the cytotoxicity at 10 µM was 13.9%.

Consider `Cn1ncc2c(NCCOCc3ccccc3)nc(C3CCCC3)nc21`, for which the cytotoxicity at 10 µM was determined as 9.67%.

With `COc1c(CNCc2ccc(N3CCOCC3)nc2)c(C)nn1C`, the cytotoxicity at 10 µM was found to be 9.5%.

With `CCc1ccc(C(=O)N2CCCN(Cc3nccn3CC)CC2)s1`, the cytotoxicity at 10 µM is -8.72%.

Take `O=C1N(CC2CC2)CCC12CCCN(c1ncc(F)cn1)C2` (stereo not given): the cytotoxicity at 10 µM stood at 4.79%.

On to `CCCc1nc(N2CCCC3(CCNC3)C2)c2cnn(C)c2n1` (stereo not given), for which the cytotoxicity at 10 µM was -47.8%.

For `CNC(=O)[C@@H]1C[C@@H](N)CN1c1nnc(-c2ccccc2)s1`, the cytotoxicity at 10 µM was -36%.

Regarding `Cc1cc(N[C@H](CO)c2ccccc2)n2nc(C)cc2n1`, the cytotoxicity at 10 µM is -1.58%.

Consider `COCCn1cnc2ccc(NC(=O)C(C)C)cc2c1=O`, for which the cytotoxicity at 10 µM was -9.46%.

Take `Cc1cc2ncn(C[C@]3(O)CCCN4CCCC[C@@H]43)c2cc1C`: the cytotoxicity at 10 µM is -2.42%.

As for `O=C(c1cccs1)N1CCC[C@]2(C[C@@H](OCc3ccncc3)CO2)C1`, the cytotoxicity at 10 µM is 7.92%.

As to `CNC(=O)c1cccc(NC(=O)NC(C)CCc2cccn2C)c1C` (stereo not given), the cytotoxicity at 10 µM is -1.39%.

On to `CC(C)=CCN1C(=O)[C@@H]2CC[C@H]1CN(c1ncccc1C(N)=O)C2`, for which the cytotoxicity at 10 µM is 6.13%.

For the compound `CCOc1ccc(C#N)cc1NC(=O)N1CCC(N2CCCC2)C1` (stereo not given), the cytotoxicity at 10 µM is -7.35%.

For the compound `O=S(=O)(c1ccccc1)N1C2CCC(O)(CC2)C1CN1CCOCC1` (stereo not given), the cytotoxicity at 10 µM was -4.65%.

Consider `CC(C)c1n[nH]c(C(=O)NC(C)c2ccncc2)c1Br` (stereo not given), for which the cytotoxicity at 10 µM was -5.85%.

Consider `O=C(NCCc1ccccn1)C1=NN(c2ccccc2)C(=O)CN1`, for which the cytotoxicity at 10 µM is -1.96%.

With `CCOCC1CN(Cc2cnn(C)c2)Cc2nn(C)cc21` (stereo not given), the cytotoxicity at 10 µM amounted to 2.37%.

As for `COCCCN1CCCC12CCN(Cc1cccnc1OC)CC2`, the cytotoxicity at 10 µM was 11.8%.

As for `O=C(c1cnccn1)N1CCN2C[C@H](OCc3ccccn3)C[C@H]2C1`, the cytotoxicity at 10 µM was -0.746%.

Take `O=C(CCc1ccccc1Br)N1CC(S(=O)(=O)C2CCCCC2)C1`: the cytotoxicity at 10 µM is -1.36%.

In the case of `O=C(CCn1cncn1)N1C[C@@H]2CC[C@H]1CN(Cc1cccnc1)C2`, the cytotoxicity at 10 µM amounted to 7.39%.

In the case of `CCN(C(=O)C1=NN(c2ccccc2)C(=O)CN1)c1ccccc1`, the cytotoxicity at 10 µM worked out at 12%.

Regarding `O=C([C@H]1C[C@H]2OCC[C@H]2N(Cc2ccc(F)cc2)C1)N1CCCCO1`, the cytotoxicity at 10 µM was -65.5%.

With `c1cncc(OCc2noc3c2CN(Cc2ccsc2)CC3)c1`, the cytotoxicity at 10 µM stood at 4.76%.
